The results in this text go back to ChEMBL document CHEMBL4359895, “Discovery and biological evaluation of darolutamide derivatives as inhibitors and down-regulators of wild-type AR and the mutants” (Eur J Med Chem, 2019).

The source made the active and inactive calls. No cut-off for these calls is given here.

The test system of data set [1] is VCaP. The data set is described as follows: Inhibition of AR protein expression in human VCaP cells at 10 to 30 uM incubated for 24 hrs by Western blot analysis. It counts as functional, cell-based. The essentials:
(§1)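 LNCaP, VCaP and 22Rv1 cells grown in medium with 10% (v/v) FBS. Treated with compounds or DMSO for 24 h. AR-full and AR splice-variant protein then assessed by western blot.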
(In general: Immunoblotting shows a protein as a band on a membrane.)

For data set [2], the system named is CWR22R. As to the kind of experiment: Inhibition of AR mRNA level in human 22Rv1 cells at 10 to 30 uM incubated for 24 hrs by qRT-PCR analysis. The data set is classed as functional, cell-based. The essentials:
(§2)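 LNCaP, VCaP and 22Rv1 cells treated with DMSO or compounds for 24 h. AR-full and AR-V7 mRNA measured by qRT-PCR and normalised to GAPDH. Mean ± SD, n = 3, compared with DMSO by two-tailed t test.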
A general note: In qPCR the cycle at which signal appears reflects the starting amount.

In data set [3] the test system is LNCaP. As to the kind of experiment: Inhibition of AR mRNA level in human LNCAP cells at 5 to 20 uM incubated for 24 hrs by qRT-PCR analysis. It counts as functional, cell-based. The essentials: as §2
In data set [4] the test system is CWR22R. As to the kind of experiment: Inhibition of AR splice variant 7 mutant gene expression in human 22Rv1 cells at 10 to 30 uM incubated for 24 hrs by qRT-PCR analysis. It counts as functional, cell-based. In outline:
as §2

Data set [5] concerns CWR22R. As to the kind of experiment: Inhibition of AR protein expression in human 22Rv1 cells at 10 to 30 uM incubated for 24 hrs by Western blot analysis. The data set is classed as functional, cell-based. The essentials:
as §1

Data set [6] has as its system T1, Androgen receptor (Homo sapiens), P10275 [F877L].
T1 sequence (whole entry): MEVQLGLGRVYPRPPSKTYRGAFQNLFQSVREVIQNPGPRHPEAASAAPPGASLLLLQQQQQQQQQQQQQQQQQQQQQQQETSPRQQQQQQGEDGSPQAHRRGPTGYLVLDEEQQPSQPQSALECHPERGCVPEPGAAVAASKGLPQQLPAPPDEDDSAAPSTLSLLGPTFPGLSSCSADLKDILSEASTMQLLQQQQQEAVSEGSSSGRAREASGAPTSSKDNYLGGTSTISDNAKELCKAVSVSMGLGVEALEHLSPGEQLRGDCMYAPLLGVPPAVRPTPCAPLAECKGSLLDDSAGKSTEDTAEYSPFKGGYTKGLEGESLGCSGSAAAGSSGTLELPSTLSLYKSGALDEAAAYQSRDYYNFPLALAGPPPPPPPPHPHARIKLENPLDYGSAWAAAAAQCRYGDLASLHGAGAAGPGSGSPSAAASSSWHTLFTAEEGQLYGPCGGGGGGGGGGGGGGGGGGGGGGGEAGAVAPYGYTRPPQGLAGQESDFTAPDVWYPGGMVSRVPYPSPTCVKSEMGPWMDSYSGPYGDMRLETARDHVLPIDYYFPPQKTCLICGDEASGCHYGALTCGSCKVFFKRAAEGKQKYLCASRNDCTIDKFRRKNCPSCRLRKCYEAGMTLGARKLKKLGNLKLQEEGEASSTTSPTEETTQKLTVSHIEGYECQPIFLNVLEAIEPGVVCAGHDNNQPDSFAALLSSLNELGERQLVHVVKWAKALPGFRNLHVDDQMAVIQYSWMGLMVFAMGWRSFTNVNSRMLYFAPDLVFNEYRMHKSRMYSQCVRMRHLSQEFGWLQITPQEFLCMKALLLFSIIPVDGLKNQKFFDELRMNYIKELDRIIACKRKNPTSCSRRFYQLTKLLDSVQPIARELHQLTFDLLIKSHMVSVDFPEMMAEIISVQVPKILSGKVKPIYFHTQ
As to the kind of experiment: Inhibition of EGFP-tagged AR F876L mutant (unknown origin) transfected in human WPMY1 cells assessed as reduction in R1881-induced nuclear translocation of AR F876L at 20 uM incubated for 24 hrs by Hoechst 33342 staining based fluorescence microscopy. It counts as cell-based. In outline: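 WPMY-1 cells transfected with EGFP-tagged wt-AR or AR-F876L. Treated with vehicle or 20 µM compound, with or without 0.5 nM R1881, for 24 h. Nuclei labelled with Hoechst 33342 and AR localisation imaged by fluorescence.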

In data set [7] the test system is CWR22R. As to the kind of experiment: Inhibition of AR splice variant 7 mutant expression in human 22Rv1 cells at 10 to 30 uM incubated for 24 hrs by Western blot analysis analysis. It counts as functional, cell-based. The essentials:
as §1

Data set [8] can be described thus: Stability of compound in nutrient medium with fetal bovine serum and antibiotic incubated for 6 days by HPLC analysis. Conditions: 144 h.
The test system of data set [9] is LNCaP. As to the kind of experiment: Inhibition of AR protein expression in human LNCAP cells at 20 uM incubated for 24 hrs by Western blot analysis. It counts as functional, cell-based. The essentials:
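LNCaP cells treated with 20 µM compound or DMSO for 24 h. AR-full protein detected by western blot with tubulin as loading control, then quantified by ImageJ grayscale analysis.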

Data set [10] has as its system LNCaP. The data set is described as follows: Induction of androgen receptor splice variant 7 mutant degradation in human LNCAP cells at 30 uM incubated upto 26 hrs in presence of bortezomib by Western blot analysis. The data set is classed as functional, cell-based.
Data set [11] has as its system VCaP. As to the kind of experiment: Inhibition of AR mRNA level in human VCaP cells at 10 to 40 uM incubated for 24 hrs by qRT-PCR analysis. It counts as functional, cell-based. The essentials: as §2
The test system of data set [12] is VCaP. As to the kind of experiment: Antitumor activity against castration-resistant human VCaP cells xenografted in BALB/c mouse assessed as tumor growth inhibition at 30 mg/kg, po administered for 40 days. The data set is classed as functional. Conditions: 960 h, read-out: TGI. The essentials:
(§3)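 Castration-resistant VCaP xenografts grown in male BALB/c nude mice. Animals dosed once daily for 40 days alongside a vehicle group. Tumor volume tracked over time, with tumor weights taken at end. Reported as tumor growth inhibition, mean ± SEM, N = 8-9 per group.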
On the technique in general: A xenograft is tissue or cells of one species grown in another, often human tumour cells in immunodeficient mice.

Data set [13] deals with VCaP. The data set is described as follows: Inhibition of AR splice variant 7 mutant expression in human VCaP cells at 10 to 40 uM incubated for 24 hrs by Western blot analysis analysis. The data set is classed as functional, cell-based. The essentials: as §1
For data set [14], the system named is CWR22R. The data set is described as follows: Inhibition of AR protein expression in human 22Rv1 cells at 10 to 40 uM incubated for 24 hrs by Western blot analysis. The data set is classed as functional, cell-based. The essentials:
as §1

Data set [15] can be described thus: Half life in Sprague-Dawley rat 30 mg/kg, po measured up to 24 hrs by LC-MS/MS analysis. The data set is classed as ADME, organism-based. The settings on record: in vivo. The essentials: (§4)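 Rats dosed orally at 30 mg/kg, compound formulated in 10% DMA / 90% PEG200. Plasma levels followed over time to build concentration-time curves, from which T1/2, Tmax, Cmax and AUC were derived.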

The nature of data set [16]: Toxicity in BALB/c mouse xenografted with castration-resistant human VCaP cells assessed as weight loss at 30 to 60 mg/kg, po administered for 40 days. The data set is classed as organism-based. Conditions: in vivo, 960 h. The essentials: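 Castration-resistant VCaP xenografts in male BALB/c nude mice. Animals treated once daily for 40 days, with a vehicle group included.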

The test system of data set [17] is VCaP. The data set is described as follows: Antitumor activity against castration-resistant human VCaP cells xenografted in BALB/c mouse assessed as tumor growth inhibition at 60 mg/kg, po administered for 40 days. The settings on record: 960 h, read-out: TGI. The data set is classed as functional. The essentials: as §3
Data set [18] deals with LNCaP. The data set is described as follows: Inhibition of AR splice variant 7 mutant gene expression in human LNCAP cells at 5 to 30 uM incubated for 24 hrs by qRT-PCR analysis. The data set is classed as functional, cell-based. The essentials:
as §2

In data set [19] the test system is LNCaP. The data set is described as follows: Inhibition of AR splice variant 7 mutant expression in human LNCAP cells at 5 to 30 uM incubated for 24 hrs by Western blot analysis analysis. It counts as functional, cell-based. In outline:
as §1

Data set [20] in a line: AUC (0 to t) in Sprague-Dawley rat 30 mg/kg, po measured up to 24 hrs by LC-MS/MS analysis. It counts as ADME, organism-based. Set-up: dose 30 mg/kg, time < 24 hr, route oral. Conditions: in vivo. The essentials:
as §4

Data set [21] relates to CWR22R. The data set is described as follows: Inhibition of AR splice variant 7 mutant gene expression in human 22Rv1 cells at 10 to 40 uM incubated for 24 hrs by qRT-PCR analysis. It counts as functional, cell-based. In outline:
as §2

For orientation: half-life means how long it takes for the measured level to halve. The low end stands for fast loss, the high end for slow loss. A word on the AUC(0-t): it is the area under the concentration-time curve up to a stated or last time point.

Take `C[C@@H](Cn1ccc(-c2ccc(C#N)c(Cl)c2)n1)Nc1cccc2ncccc12`: the inhibition entry (with VCaP [1]; in the data set with CWR22R [2]; in the data set with LNCaP [3]; with CWR22R [4]; in the data set on CWR22R [5]; in [6]) was “Active” throughout. Further, the inhibition entry with CWR22R [7] and in the data set with LNCaP [9] was “Active” in each case. For the same compound, the Stability entry in data set [8] is listed as “Stable”.

`C[C@@H](Cn1ccc(-c2ccc(C#N)c(Cl)c2)n1)Nc1ncnc2nc[nH]c12`: the inhibition result in the data set on VCaP [1], in the data set on VCaP [11], in the data set on VCaP [13], in the data set with CWR22R [14], with LNCaP [18] and with LNCaP [19] was “Active” throughout. Moreover, the inhibition entry (in data set [6]; in the data set with CWR22R [21]; with LNCaP [9]) was “Active” throughout. Further, the result with LNCaP [10] was inactive. The inhibition in vivo at 30 mg/kg in the data set on VCaP [12] was determined as 64.7%. In data set [15], this compound gave a half-life of 107 min. For the same compound, in [16], the Activity result is reported as “Non-Toxic”. The inhibition in vivo at 60 mg/kg in the data set with VCaP [17] is 77.8%. The compound also registered an AUC(0-t) at 24 h in data set [20] of 7280 ng·h/mL. Moreover, the Stability result in data set [8] was “Stable”.
